# According to ChEMBL document CHEMBL1143074, “Symplocamide A, a potent cytotoxin and chymotrypsin inhibitor from the marine Cyanobacterium Symploca sp” (J Nat Prod, 2008):
# Active and inactive are the calls of the source. The calls are words filed in the database; no cut-off is given here.
# Tests used:
# [1] = Inhibition of trypsin
# Outline: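 Trypsin (0.0023 mg/mL final, 2.75 BAEE U) was added to 0.45 mM BAEE in 64 mM NaH2PO4 pH 7.6 at 25 °C. Compound was premixed with substrate from a 1:2 EtOH dilution series (final 4.5 × 10-4 to 6.8 × 10^-6 M), against an EtOH blank. N-benzoyl-L-arginine formation was read at 253 nm for 5 min, and the 0.5–2 min interval was analyzed.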
# [2] = Inhibition of chymotrypsin
# Outline: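 Spectrophotometric assay: 0.0025 mg/mL chymotrypsin (0.0086 U) with 0.53 mM BTEE in 38 mM Tris-HCl pH 7.8, 53 mM CaCl2, 0.5 mM HCl and 32% MeOH at 25 °C. Inhibitor (from MeOH dilutions, final 6.25 × 10-5 to 7.5 × 10^-9 M) was equilibrated with substrate before enzyme addition. Absorbance at 256 nm was followed for 5 min, and the 0.5–1.5 min interval was analyzed.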
# [3] = system: NCI-H460; experiment: Cytotoxicity against human H460 cells; format: functional, cell-based
# [4] = Cytotoxicity against mouse Neuro2a cells; format: functional, cell-based; conditions: N2a
# [5] = system: Plasmodium falciparum; experiment: Antiparasitic activity against chloroquine-resistant Plasmodium falciparum W2 in microfluorimetric assay; format: functional, organism-based
# [6] = system: Trypanosoma cruzi; experiment: Antiparasitic activity against Trypanosoma cruzi C4 clone; format: functional, organism-based
# [7] = system: Leishmania donovani; experiment: Antiparasitic activity against Leishmania donovani LD-1S/MHOM/SD/00-strain 1S; format: functional, organism-based
# [8] = Inhibition of chymotrypsin at 10 uM
# [9] = Inhibition of trypsin at 10 uM
IC50 [1] [µM],Activity [8],Activity [9],Structure (SMILES),other results
0.07,inactive,–,CCCCCCCC(=O)N[C@@H](CCC(=O)O)C(=O)N[C@@H]1C(=O)N[C@@H](CCCCN)C(=O)N[C@H]2CC[C@@H](O)N(C2=O)[C@@H](CC(C)C)C(=O)N(C)[C@@H](Cc2ccc(O)cc2)C(=O)N[C@@H](C(C)C)C(=O)O[C@@H]1C [MICROPEPTIN A],–
4,inactive,–,CCCCCC(=O)N[C@@H](CC(=O)O)C(=O)N[C@@H]1C(=O)N[C@@H](CCCNC(=N)N)C(=O)N[C@H]2CC[C@@H](O)N(C2=O)[C@@H]([C@@H](C)CC)C(=O)N(C)[C@@H](CC(=O)c2ccccc2N)C(=O)N[C@@H](C(C)C)C(=O)O[C@@H]1C [MICROPEPTIN SD999],–
–,inactive,inactive,CC(C)[C@H](NC(=O)[C@@H](C)NC(=O)[C@H](CCCc1ccc(O)cc1)NC(=O)[C@H](O)CO)C(=O)N[C@@H]1C(=O)N[C@@H](CCc2ccc(O)cc2)C(=O)N[C@H]2CC[C@@H](O)N(C2=O)[C@@H]([C@@H](C)O)C(=O)N(C)[C@@H](Cc2ccc(O)c(Br)c2)C(=O)N[C@@H](C(C)C)C(=O)O[C@@H]1C,–
–,inactive,inactive,CCCC(=O)N[C@@H](CC(C)C)C(=O)N[C@@H](CCC(=O)O)C(=O)N[C@@H]1C(=O)N[C@@H](Cc2ccc(O)cc2)C(=O)N[C@H]2CC[C@@H](O)N(C2=O)[C@@H](C(C)C)C(=O)N(C)[C@@H](Cc2ccccc2)C(=O)N[C@@H]([C@@H](C)CC)C(=O)O[C@@H]1C,–
–,inactive,inactive,CCCC(=O)N[C@@H](Cc1ccccc1)C(=O)N[C@@H](CCC(=O)O)C(=O)N[C@@H]1C(=O)N[C@@H](CCC(=O)O)C(=O)N[C@H]2CC[C@@H](O)N(C2=O)[C@@H](C(C)C)C(=O)N(C)[C@@H](Cc2ccccc2)C(=O)N[C@@H]([C@@H](C)CC)C(=O)O[C@@H]1C,–
–,inactive,inactive,CCC(=O)N[C@@H](CCC(N)=O)C(=O)N1CC(C)[C@@H]2OC(=O)[C@H]([C@@H](C)CC)NC(=O)[C@H](Cc3ccc(O)cc3)N(C)C(=O)[C@H]([C@@H](C)CC)N3C(=O)[C@H](CC[C@H]3O)NC(=O)[C@H](CC(C)C)NC(=O)[C@H]21 (stereo partly drawn),–
3.83,inactive,–,CCCC(=O)N[C@@H](CC(=O)O)C(=O)N[C@@H]1C(=O)N[C@@H](CCCNC(=N)N)C(=O)N[C@H]2CC[C@@H](O)N(C2=O)[C@@H](Cc2ccccc2)C(=O)N(C)[C@@H](Cc2ccc(O)cc2)C(=O)N[C@@H]([C@@H](C)CC)C(=O)O[C@@H]1C [MICROPEPTIN EI992],–
–,inactive,inactive,CC[C@H](C)[C@@H]1NC(=O)[C@H](Cc2ccc(O)cc2)N(C)C(=O)[C@H]([C@@H](C)CC)N2C(=O)C(CCC2O)NC(=O)[C@H](CC(C)C)NC(=O)[C@@H]2C(OC1=O)C(C)CN2C(=O)[C@H](CCC(N)=O)NC(C)=O (stereo in doubt; form 2),–
–,inactive,inactive,CC[C@H](C)[C@@H]1NC(=O)[C@H](Cc2ccc(OC)cc2)N(C)C(=O)[C@H]([C@@H](C)O)N2C(=O)[C@H](CC[C@H]2O)NC(=O)[C@H](CC(C)C)NC(=O)[C@@H](NC(=O)[C@H](CCC(N)=O)NC(=O)[C@@H]2CCC(=O)N2)[C@@H](C)OC1=O,–
4.36,inactive,–,CC[C@H](C)[C@@H]1NC(=O)[C@H](Cc2ccc(O)cc2)N(C)C(=O)[C@H](Cc2ccccc2)N2C(=O)[C@H](CC[C@H]2O)NC(=O)[C@H](CCCNC(=N)N)NC(=O)[C@@H](NC(=O)[C@H](CC(=O)O)NC(C)=O)[C@@H](C)OC1=O [MICROPEPTIN E1964],–
0.26,inactive,–,CCCCCC(=O)N[C@@H](CCC(=O)O)C(=O)N[C@@H]1C(=O)N[C@@H](CCCNC(=N)N)C(=O)N[C@H]2CC[C@@H](O)N(C2=O)[C@@H](CC(C)C)C(=O)N(C)[C@@H](Cc2ccc(O)cc2)C(=O)N[C@@H](C(C)C)C(=O)O[C@@H]1C [MICROPEPTIN B],–
–,–,inactive,CCCC(=O)N[C@@H](Cc1ccccc1)C(=O)N[C@@H](CCC(=O)OC)C(=O)N[C@@H]1C(=O)N[C@@H](Cc2ccc(O)cc2)C(=O)N[C@H]2CC[C@@H](O)N(C2=O)[C@@H](C(C)C)C(=O)N(C)[C@@H](Cc2ccccc2)C(=O)N[C@@H]([C@@H](C)CC)C(=O)O[C@@H]1C [MICROPEPTIN 88F],IC50 [2]: 3.02 µM
–,–,inactive,CC[C@H](C)[C@@H]1NC(=O)[C@H](Cc2ccc(OC)cc2)N(C)C(=O)[C@H](CC(C)C)N2C(=O)[C@H](CC[C@H]2O)NC(=O)[C@H](CC(C)C)NC(=O)[C@@H]2[C@@H](OC1=O)C(C)CN2C(=O)[C@H](CCC(N)=O)NC(C)=O (stereo partly drawn) [NOSTOPEPTIN I],IC50 [2]: 3.5 µM
2.08,inactive,–,CC(C)[C@@H]1NC(=O)[C@H](Cc2ccc(O)cc2)N(C)C(=O)[C@H](Cc2ccccc2)N2C(=O)[C@H](CC[C@H]2O)NC(=O)[C@H](CCCNC(=N)N)NC(=O)[C@@H](NC(=O)[C@@H](O)COS(=O)(=O)O)[C@@H](C)OC1=O [MICROPEPTIN 90],–
–,–,inactive,CC(C)C[C@@H]1NC(=O)[C@@H](NC(=O)[C@@H](NC(=O)[C@@H](C)NC(=O)[C@H](CCCc2ccc(O)cc2)NC(=O)[C@H](O)CO)C(C)C)[C@@H](C)OC(=O)[C@H](C(C)C)NC(=O)[C@H](Cc2ccc(O)c(Cl)c2)N(C)C(=O)[C@H]([C@@H](C)O)N2C(=O)[C@H](CC[C@H]2O)NC1=O [LARGAMIDE E],IC50 [2]: 10 µM
–,–,inactive,CCCCCC(=O)N[C@@H](CCC(N)=O)C(=O)N[C@@H]1C(=O)N[C@@H](Cc2ccc(O)cc2)C(=O)N[C@H]2CC[C@@H](O)N(C2=O)[C@@H](Cc2ccccc2)C(=O)N(C)[C@@H](Cc2ccc(O)cc2)C(=O)N[C@@H](C(C)C)C(=O)O[C@@H]1C [MICROPEPTIN T1],IC50 [2]: 2.85 µM
–,–,inactive,CC[C@H](C)[C@@H]1NC(=O)[C@H](Cc2ccc(OC)cc2)N(C)C(=O)[C@H]([C@@H](C)O)N2C(=O)[C@H](CC[C@H]2O)NC(=O)[C@H](CC(C)C)NC(=O)[C@@H](NC(=O)[C@H](CCC(N)=O)NC(=O)[C@H](CCc2ccc(O)cc2)NC(=O)[C@@H](O)CO)[C@@H](C)OC1=O [PLANKTOPEPTIN BL1125],IC50 [2]: 0.8 µM
–,–,inactive,CC[C@H](C)[C@@H]1NC(=O)[C@H](Cc2ccccc2)N(C)C(=O)[C@H](C(C)C)N2C(=O)[C@H](CC[C@H]2O)NC(=O)[C@H](Cc2ccc(O)cc2)NC(=O)[C@@H](NC(=O)[C@H](CCC(=O)O)NC(=O)[C@H](Cc2ccc(O)cc2)NC(C)=O)[C@@H](C)OC1=O [MICROPEPTIN 88Y],IC50 [2]: 1.3 µM
8.47,inactive,–,CCCCCC(=O)N[C@@H](CC(=O)O)C(=O)N[C@@H]1C(=O)N[C@@H](CCCCN)C(=O)N[C@H]2CC[C@@H](O)N(C2=O)[C@@H]([C@@H](C)CC)C(=O)N(C)[C@@H](Cc2ccc(O)cc2)C(=O)N[C@@H](C(C)C)C(=O)O[C@@H]1C [MICROPEPTIN SD944],–
0.18,inactive,–,CC[C@@H](C)[C@@H]1NC(=O)[C@H](Cc2ccccc2)N(C)C(=O)[C@H]([C@@H](C)CC)N2C(=O)[C@H](CC[C@H]2O)NC(=O)[C@H](CCCCN)NC(=O)[C@@H](NC(=O)[C@@H](CCc2ccccc2)NC(=O)[C@@H](COS(=O)(=O)O)OC)[C@@H](C)OC1=O [OSCILLAPEPTIN F],–
0.1,inactive,–,CCCCCC(=O)N[C@@H](CCC(=O)O)C(=O)N[C@@H]1C(=O)N[C@@H](CCCCN)C(=O)N[C@H]2CC[C@@H](O)N(C2=O)[C@@H](Cc2ccccc2)C(=O)N(C)[C@@H](Cc2c[nH]c3ccccc23)C(=O)N[C@@H](C(C)C)C(=O)O[C@@H]1C [MICROPEPTIN T2],–
0.2,inactive,–,CCCCCC(=O)N[C@@H](CC(=O)O)C(=O)N[C@@H]1C(=O)N[C@@H](CCCNC(=N)N)C(=O)N[C@H]2CC[C@@H](O)N(C2=O)[C@@H]([C@@H](C)CC)C(=O)N(C)[C@@H](Cc2c[nH]c3ccccc23)C(=O)N[C@@H](C(C)C)C(=O)O[C@@H]1C [MICROPEPTIN SF995],–

Structure (SMILES),IC50 [1] [µM],Activity [8],Activity [9],other results
CC(C)C[C@@H](NC(=O)[C@H](O)COS(=O)(=O)O)C(=O)N[C@@H]1C(=O)N[C@@H](CCCNC(=N)N)C(=O)N[C@H]2CC[C@@H](O)N(C2=O)[C@@H](CC(C)C)C(=O)N(C)[C@@H](Cc2ccc(O)cc2)C(=O)N[C@@H](C(C)C)C(=O)O[C@@H]1C,0.0096,–,–,–
CCCC(=O)N[C@@H](CCC(N)=O)C(=O)N[C@@H]1C(=O)N[C@@H](CCCNC(N)=O)C(=O)N[C@H]2CC[C@@H](O)N(C2=O)[C@@H]([C@@H](C)CC)C(=O)N(C)[C@@H](Cc2ccc(OC)c(Br)c2)C(=O)N[C@@H](C(C)C)C(=O)O[C@@H]1C [SYMPLOCAMIDE A],80.2,–,–,IC50 [2]: 0.38 µM; IC50 [3]: 0.04 µM; IC50 [4]: 0.029 µM; IC50 [5]: 0.95 µM; IC50 [6]: > 9.5 µM; IC50 [7]: > 9.5 µM
CC[C@H](C)[C@@H]1NC(=O)[C@H](Cc2ccccc2)N(C)C(=O)[C@H]([C@@H](C)CC)N2C(=O)[C@H](CC[C@H]2O)NC(=O)[C@H](CCCNC(=N)N)NC(=O)[C@@H](NC(=O)[C@H](O)COS(=O)(=O)O)[C@@H](C)OC1=O [CYANOPEPTOLIN S],0.24,–,–,–
